“Also recorded” adds a separate entry of the source. Read-outs that look alike come from different tables or passages of the source. No end group written: not given here.
B1: ASCIZ: transcription factor ASCIZ with 17 motifs (protein, UniProt O43313 1-823, looked up)
ATM interactor: MAASEAAAAAGSAALAAGARAVPAATTGAAAAASGPWVPPGPRLRGSRPRPAGATQQPAVPAPPAGELIQPSVSELSRAVRTNILCTVRGCGKILPNSPALNMHLVKSHRLQDGIVNPTIRKDLKTGPKFYCCPIEGCPRGPERPFSQFSLVKQHFMKMHAEKKHKCSKCSNSYGTEWDLKRHAEDCGKTFRCTCGCPYASRTALQSHIYRTGHEIPAEHRDPPSKKRKMENCAQNQKLSNKTIESLNNQPIPRPDTQELEASEIKLEPSFEDSCGSNTDKQTLTTPPRYPQKLLLPKPKVALVKLPVMQFSVMPVFVPTADSSAQPVVLGVDQGSATGAVHLMPLSVGTLILGLDSEACSLKESLPLFKIANPIAGEPISTGVQVNFGKSPSNPLQELGNTCQKNSISSINVQTDLSYASQNFIPSAQWATADSSVSSCSQTDLSFDSQVSLPISVHTQTFLPSSKVTSSIAAQTDAFMDTCFQSGGVSRETQTSGIESPTDDHVQMDQAGMCGDIFESVHSSYNVATGNIISNSLVAETVTHSLLPQNEPKTLNQDIEKSAPIINFSAQNSMLPSQNMTDNQTQTIDLLSDLENILSSNLPAQTLDHRSLLSDTNPGPDTQLPSGPAQNPGIDFDIEEFFSASNIQTQTEESELSTMTTEPVLESLDIETQTDFLLADTSAQSYGCRGNSNFLGLEMFDTQTQTDLNFFLDSSPHLPLGSILKHSSFSVSTDSSDTETQTEGVSTAKNIPALESKVQLNSTETQTMSSGFETLGSLFFTSNETQTAMDDFLLADLAWNTMESQFSSVETQTSAEPHTVSNF
B2: QT4p (peptide)
peptide: SYWSRSTTTQTDM
B3: Chica_(410–478) (domain or fragment, human, UniProt Q9H4H8 410-478, looked up)
chain: QTSITTACAGTQTAVITRIASSQTTIWSRSTTTQTDMDENILFPRGTQSTEGSPVSKMSVSRSSSLKSS
B4: QT2p (peptide)
peptide: SYSVSEVGTQTSI
B5: LC8 (natural protein)
chain: MSDRKAVIKNADMSEEMQQDAVDCATQALEKYNIEKDIAAYIKKEFDKKYNPTWHCIVGRNFGSYVTHETRHFIYFYLGQVAILLFKSG
B6: QT1p (peptide)
peptide: SYRKAIDAATQTEE

Columns and labels:
LC8 [1] = molecular target: T1, LC8 (Drosophila melanogaster, UniProt Q24117); conditions: read-out: binding affinity; Pak1; cited from earlier work
LC8 [2] = molecular target: T1, LC8; assay: Isothermal titration calorimetry of LC8 binding to Chica motif peptides; conditions: for relative affinity, in words: comparison between Chica motif peptides; for fold weaker affinity than QT1p: relative to QT1p (Kd 0.4 μM)
In short: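 Synthetic peptides of Chica motifs, with added non-native N-terminal residues for solubility and A280 quantitation, at 280–300 μM final in 50 mM sodium phosphate, 50 mM NaCl, 0.5 mM sodium azide, pH 7.5. Titrated into 30–35 μM LC8 in the cell at 25 °C. Peak areas were fitted to a single-site model for N, Kd, ΔH and ΔS. Values are the average of three independent experiments.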

LC8 [3] = molecular target: T1, LC8; conditions: of 17 motifs; cited from earlier work
LC8 [4] = molecular target: B5; assay: ITC
LC8 [5] = molecular target: B5; assay: ITC; remark: listed apart in the source
Chica_(410–478) = molecular target: B3; assay: ITC

## Pak1: LC8 recognition motif of Pak1 (TPTRDVATSP)
LC8 [1]
  Kd: 42.7 µM

## SYSVSEVGTQTSI [QT2p]
LC8 [2]; ITC, listed as QT2
  relative affinity, in words: bind LC8 with a similar affinity
LC8 [2]
  fold weaker affinity than QT1p: over 10 fold

## SYTTACAGTQTAV [QT3p]
LC8 [2]; ITC, 25 °C, pH 7.5
  binding to LC8, in words: too weak to be measured accurately by ITC; also recorded: immeasurably weak

## SYWSRSTTTQTDM [QT4p]
LC8 [2]; ITC
  relative affinity, in words: bind LC8 with a similar affinity
LC8 [2]
  fold weaker affinity than QT1p: over 10 fold

## B1
LC8 [3]
  number of motifs that bind LC8: 11

## B2
LC8 [4]
  Kd: 5.2 ± 0.1 µM
  dH: -34.3 ± 0.418 kJ/mol
  stoichiometry N: 1

## B3
LC8 [5]
  Kd: 0.4 ± 0.1 µM

## B4
LC8 [4]
  Kd: 6.3 ± 0.4 µM
  dH: -35.6 ± 4.6 kJ/mol
  stoichiometry N: 1

## B5
Chica_(410–478)
  dH: -31.8 ± 0.837 kJ/mol
  stoichiometry N: 3

## B6
LC8 [4]
  dH: -28.5 ± 0.837 kJ/mol
  stoichiometry N: 1

From publication PMC6995037 (Biochemistry, 2015)
